# Experimental data gathered from unrelated publications.
# Target: Tyrosine-protein kinase Yes (YES1, Homo sapiens, UniProt P07947)
Compound,assay,conditions,quantity,value
Cn1cncc1[C@@](O)(COc1ccc(C#N)cc1-c1ccc(OC(F)(F)F)cc1)c1ccc(C#N)cc1,"cell-free assay, competition with immobilised ligand",1 µM,remaining binding,100%
C#Cc1n[nH]c2c(-c3cn([C@@H](C)c4ccccn4)c(=O)[nH]c3=O)cc(F)cc12,"enzyme activity, inhibitor",0.1 µM,inhibition,-3.4%
Cc1nn(C)cc1-c1nc2c(N3CCN(Cc4ccc(Cl)cc4)CC3)c(Cl)cnc2[nH]1,"binding, competition with immobilised ligand",1 µM,remaining binding,96%
Cn1cc(-c2cc(F)cc(N3CCn4c(cc5c4CCCC5)C3=O)c2CO)cc(Nc2ccc(N3CCN(C4COC4)CC3)cn2)c1=O,"enzyme activity, inhibitor",0.1 µM,inhibition,11%
CC(C)(C)c1cc(C=C(C#N)C#N)cc(Br)c1O,"enzyme activity, inhibitor",0.5 µM,remaining activity,83%
Nc1ncc(-c2nc(N3CCOCC3)nc(N3CCOCC3)n2)c(C(F)F)n1,"binding, competition with immobilised ligand",10 µM,remaining binding,80%
O=c1[nH]c2ccccc2n1C1CCN(Cc2ccc(-c3[nH]c4cc5ncnc5cc4nc3-c3ccccc3)cc2)CC1,cell-free assay,0.5 µM,remaining signal,90.8%
COc1ncccc1-c1cnn2ccc(N3CCN(C(=O)OC(C)C)CC3)nc12,"binding, competition with immobilised ligand",1 µM,remaining binding,100%
